{"source": "paper PMC9989826", "about": "(Cell Reports, 2023)", "key": {"[1]": {"test_system": "CCl4-intoxicated Nep−/− mice", "assay": "Captopril or losartan co-treatment of CCl4-intoxicated Nep−/− mice", "assay_type": "in vivo, mouse", "conditions": "losartan 5 mg/kg/day or captopril 4 mg/kg/day for four weeks, vs non-treated fibrotic Nep−/− mice, n = 6", "method_in_brief": "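Nep−/− mice (C57BL/6J background, male and female, 10–12 weeks) exposed to CCl4 at 1L/min three times weekly for four weeks, with phenobarbital 3.0 mg/kg/day in drinking water. Losartan or captopril co-treatment ran through the same four weeks. Sirius red-stained sections scored by morphometry; portal pressure recorded in mm Hg; hepatic Col1a1 mRNA by qPCR. Mean ± SEM.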"}, "[2]": {"test_system": "fibrotic WT (C57BL6/J) mice", "assay": "Entresto study: oral treatment of fibrotic WT mice", "assay_type": "in vivo, mouse", "conditions": "oral 100 mg/kg for 14 days; fibrotic mice vs control", "method_in_brief": "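Male and female WT mice, 10–12 weeks, made fibrotic over 7 weeks by i.p. CCl4 plus either ethanol in drinking water or Western diet. Entresto tablet (49mg/51mg) crushed and resuspended in 0.9% NaCl; valsartan and sacubitril prepared the same way. Dosed orally for 14 days until sacrifice. Portal pressure measured at the end; hepatic Col1a1 mRNA also assessed. Mean ± SEM.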"}, "[3]": {"test_system": "primary mouse HSC (WT and Nep−/−)", "assay": "Collagen gel contraction assay", "assay_type": "cell-based", "conditions": "primary mouse HSCs on collagen gels, NPY 0–100 nM, 0–48 h; Nep−/− vs WT", "method_in_brief": "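Primary HSCs were isolated from WT and Nep−/− mice and cultured at least one week until fully activated. 1 × 10^4 cells were embedded in 1 mg/mL collagen gels, in triplicate per group. […] Gel area was tracked from images taken at fixed camera distance over time, as % of initial surface; mean ± SEM, n = 3–6.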"}, "[4]": {"test_system": "primary mouse HSC (WT and Nep−/−)", "assay": "mRNA expression", "assay_type": "cell-based", "conditions": "NPY 1 nM, 24 h"}, "[5]": {"test_system": "primary HSCs from Nep−/− mice", "assay": "Immunofluorescence and confocal microscopy of collagen I and αSMA", "assay_type": "cell-based, mouse", "conditions": "full-length NPY, 24 h", "method_in_brief": "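Primary Nep−/− HSCs, activated by at least one week of culture, were serum-starved 12 h. […] Cells were fixed in 4% paraformaldehyde and permeabilized with 1% Triton X-100, each 10 min at 37°C, then blocked 1 h in 1% BSA. Anti-collagen I (1:50) and anti-α-SMA (1:200) ran overnight at 4°C, secondaries (1:3000) 2 h, with DAPI counterstain. Confocal fluorescence was quantified from three independent experiments.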"}, "primary Nep−/− HSCs": {"test_system": "primary Nep−/− HSCs", "assay": "Determination of cellular cAMP", "assay_type": "cell-based, mouse", "conditions": "serum starved, full-length NPY 1 nM or mix of C-terminal fragments 30 μM, 30 min (methods), 24 h (Figure 4F), n = 3–4", "method_in_brief": "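HSCs isolated from WT and Nep−/− mice were cultured at least one week (fully activated) in DMEM/20% FBS with penicillin-streptomycin, in Zn- and EDTA-free buffers. […] Competitive cAMP ELISA, normalised to total protein; mean ± SEM.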"}, "[6]": {"test_system": "primary mouse HSC (WT and Nep−/−)", "assay": "Western blot of ROCK, p-moesin and p-ERK in primary HSCs", "assay_type": "cell-based", "conditions": "NPY 1 nM, 24 h, compared with WT cells", "method_in_brief": "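Primary HSCs from WT and Nep−/− mice were cultured at least one week until fully activated. They were seeded at 300,000 cells/well in DMEM with 20% FBS, and buffers were free of Zn and EDTA. […] Protein was read by western blot with GAPDH as loading control.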"}, "WT mice": {"test_system": "WT mice", "assay": "Intraperitoneal injection of NPYFL or its C-terminal fragments in WT mice", "assay_type": "in vivo, mouse", "conditions": "i.p., 72 hours, n = 6/group"}}, "data": [{"molecule": "C[C@H](CS)C(=O)N1CCC[C@H]1C(=O)O", "note": "[captopril]", "values": [{"measurement": "hepatic Col1a1 mRNA expression", "setting": "[1]", "result": "significantly reduced"}, {"measurement": "portal pressure", "setting": "[1]", "result": "significantly reduced"}]}, {"molecule": "CCCCc1nc(Cl)c(CO)n1Cc1ccc(-c2ccccc2-c2nn[nH]n2)cc1", "note": "[losartan]", "values": [{"measurement": "hepatic Col1a1 mRNA expression", "setting": "[1]", "result": "significantly reduced"}, {"measurement": "portal pressure", "setting": "[1]", "result": "significantly reduced"}]}, {"molecule": "CCOC(=O)[C@H](C)C[C@@H](Cc1ccc(-c2ccccc2)cc1)NC(=O)CCC(=O)O", "note": "[sacubitril]", "values": [{"measurement": "portal pressure, single components of Entresto", "setting": "[2]", "result": "Neither valsartan nor sacubitril were able to significantly reduce portal pressure"}]}, {"molecule": "CCCCC(=O)N(Cc1ccc(-c2ccccc2-c2nnn[nH]2)cc1)[C@H](C(=O)O)C(C)C", "note": "[valsartan]", "values": [{"measurement": "portal pressure, single components of Entresto", "setting": "[2]", "result": "Neither valsartan nor sacubitril were able to significantly reduce portal pressure"}]}, {"molecule": "Neuropeptide Y [NPY]", "values": [{"measurement": "HSC contraction (decrease of gel surface)", "setting": "[3]", "result": "induced more HSC contraction"}, {"measurement": "Col1a1 mRNA level", "setting": "[4]; Nep−/− HSCs", "result": "decreased"}, {"measurement": "Tgfβ1 mRNA level", "setting": "[4]; Nep−/− HSCs", "result": "decreased"}, {"measurement": "Acta2 mRNA expression", "setting": "[4]; Nep−/− HSCs, compared with WT control", "result": "induced"}, {"measurement": "Col1a1 mRNA level", "setting": "[4]; WT HSCs", "result": "increased"}, {"measurement": "Tgfβ1 mRNA level", "setting": "[4]; WT HSCs", "result": "increased"}, {"measurement": "αSMA expression (immunofluorescence)", "setting": "[5]", "result": "increased"}, {"measurement": "cAMP measurements (pmol cAMP per mg of total protein)", "setting": "primary Nep−/− HSCs", "result": "reduction"}, {"measurement": "ROCK protein and p-moesin expression (western blot)", "setting": "[6]", "result": "increased further"}, {"measurement": "hepatic Acta2 mRNA expression", "setting": "WT mice", "result": "significantly induced"}, {"measurement": "hepatic mRNA expression of the main fibrotic markers, Col1a1 and Tgfβ1", "setting": "WT mice", "result": "induced"}, {"measurement": "portal pressure", "setting": "WT mice", "result": "increase"}]}]}
